According to ChEMBL document CHEMBL4261631, “Synthetic thiosemicarbazones as a new class of Mycobacterium tuberculosis protein tyrosine phosphatase A inhibitors” (Bioorg Med Chem, 2018):

Key:
[1] = target: T1, Low molecular weight protein-tyrosine phosphatase A (Mycobacterium tuberculosis) (UniProt P9WIA1); experiment: Inhibition of recombinant Mycobacterium tuberculosis PtpA at 25 uM using p-nitrophenyl phosphate as substrate preincubated for 10 mins followed by substrate addition and measured every minute for 10 mins by UV-VIS spectrophotometric analysis
T1 sequence (whole entry): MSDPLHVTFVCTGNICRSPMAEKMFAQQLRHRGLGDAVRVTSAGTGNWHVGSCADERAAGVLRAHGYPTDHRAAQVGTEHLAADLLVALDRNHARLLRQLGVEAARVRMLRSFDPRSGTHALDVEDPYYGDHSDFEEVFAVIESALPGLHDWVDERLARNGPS
How it was run: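 Single-point screen at 25 µM final (from 1 mM DMSO stock, 2.5% DMSO final). 50 nM recombinant Mtb PtpA in 20 mM imidazole pH 7.0, premixed with compound 10 min at 37 °C. Reaction started with 10 mM pNPP. A410 read each min for 10 min at 37 °C. Residual activity from absorbance difference 7 min minus 2 min versus no-inhibitor wells. Triplicate.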

[2] = target: T2, Tyrosine-protein phosphatase non-receptor type 12 (Homo sapiens, UniProt Q05209); experiment: Inhibition of recombinant human PTP-PEST using p-nitrophenyl phosphate as substrate preincubated for 10 mins followed by substrate addition and measured every minute for 10 mins by UV-VIS spectrophotometric analysis
T2 sequence (Q05209 whole entry): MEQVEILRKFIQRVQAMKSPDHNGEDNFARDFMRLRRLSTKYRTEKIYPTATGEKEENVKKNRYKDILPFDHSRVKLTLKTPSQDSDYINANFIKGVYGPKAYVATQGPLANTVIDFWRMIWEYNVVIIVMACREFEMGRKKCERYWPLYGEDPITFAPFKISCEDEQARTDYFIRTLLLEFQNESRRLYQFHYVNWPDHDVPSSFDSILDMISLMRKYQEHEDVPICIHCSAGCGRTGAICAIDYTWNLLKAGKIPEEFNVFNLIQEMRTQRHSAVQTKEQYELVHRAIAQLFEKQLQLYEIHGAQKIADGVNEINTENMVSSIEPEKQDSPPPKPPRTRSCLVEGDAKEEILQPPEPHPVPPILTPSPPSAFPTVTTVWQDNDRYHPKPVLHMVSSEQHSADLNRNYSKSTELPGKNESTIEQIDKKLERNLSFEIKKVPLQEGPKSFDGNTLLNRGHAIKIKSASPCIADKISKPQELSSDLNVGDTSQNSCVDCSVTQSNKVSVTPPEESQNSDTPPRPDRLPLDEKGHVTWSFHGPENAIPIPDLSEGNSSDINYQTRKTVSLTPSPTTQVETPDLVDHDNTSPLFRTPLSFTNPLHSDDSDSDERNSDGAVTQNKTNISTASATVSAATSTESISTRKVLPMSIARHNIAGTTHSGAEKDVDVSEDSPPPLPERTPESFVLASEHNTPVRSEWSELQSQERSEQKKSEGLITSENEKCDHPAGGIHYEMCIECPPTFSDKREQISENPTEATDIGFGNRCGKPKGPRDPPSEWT
How it was run: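 Recombinant PTP at PtpB 50 nM, LYP 169 nM, PTP-PEST 205 nM or PTP1B 38 nM, in 20 mM imidazole pH 7.0. Inhibitor (0.5–50 µM, DMSO ≤4% v/v) premixed with enzyme 10 min at 37 °C. Started with 10 mM pNPP. A410 each min for 10 min. Activity from 7 min minus 2 min. IC50 by linear regression. Triplicate.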

[3] = system: Mycobacterium tuberculosis; experiment: Selectivity index, ratio of IC50 for recombinant Mycobacterium tuberculosis PtpB to IC50 for recombinant Mycobacterium tuberculosis PtpA
How it was run: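 Selectivity index calculated as IC50 for PtpB, LYP, PTP-PEST or PTP1B divided by IC50 for PtpA. Both IC50 values come from pNPP hydrolysis at 37 °C with 10 min enzyme–inhibitor premix and A410 readout, using 0.5–50 µM inhibitor.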

[4] = target: T3, Low molecular weight protein-tyrosine phosphatase A (Mycobacterium tuberculosis, UniProt P9WIA1); experiment: Competitive inhibition of Mycobacterium tuberculosis PtpA using p-nitrophenyl phosphate as substrate by Michaelis-Menten plot analysis
T3 sequence (P9WIA1 whole entry): T1 sequence (whole entry)
How it was run: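 Mtb PtpA-catalysed pNPP hydrolysis with pNPP varied 0.2–20 mM at each of three inhibitor concentrations. Rates expressed as specific activity (µmol pNPP min-1 mg-1). Vmax and Km fitted to Michaelis–Menten equation. Ki from non-linear fits to competitive or non-competitive inhibition equation, at least three independent experiments.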

SMILES	inhibition [1]	IC50 [2]	Ratio IC50 [3]	Ki [4]
Cc1ccc(NC(=S)N/N=C/c2ccc(-c3cc(C(F)(F)F)ccc3Cl)o2)cc1	66%	> 50 µM	3.3	12 µM
S=C(N/N=C/c1ccc(-c2ccccc2)cc1)Nc1cccc2ccccc12	79.7%	> 50 µM	2.4	–
O=[N+]([O-])c1ccc(/C=N/NC(=S)Nc2cccc3ccccc23)cc1	77.7%	> 50 µM	1.9	–
FC(F)(F)c1ccc(Cl)c(-c2ccc(/C=N/NC(=S)Nc3cccc4ccccc34)o2)c1	86.7%	15.7 µM	2.1	–
